Published values gathered from unrelated publications.
Each line is one published result; the experiments were not run side by side.
SCN5A: Sodium channel protein type 5 subunit alpha (SCN5A, Homo sapiens, UniProt Q14524)
ALK: ALK tyrosine kinase receptor (ALK, Homo sapiens, UniProt Q9UM73)
SIRT6: NAD-dependent protein deacylase sirtuin-6 (SIRT6, Homo sapiens, UniProt Q8N6T7)
CTSB: Cathepsin B (CTSB, Homo sapiens, UniProt P07858)
CCR2: C-C chemokine receptor type 2 (CCR2, Homo sapiens, UniProt P41597)
TEK: Angiopoietin-1 receptor (TEK, Homo sapiens, UniProt Q02763)
PTPRC: Receptor-type tyrosine-protein phosphatase C (PTPRC, Homo sapiens, UniProt P08575)
FLT4: Vascular endothelial growth factor receptor 3 (FLT4, Homo sapiens, UniProt P35916)
FASN: Fatty acid synthase (FASN, Gallus gallus, UniProt P12276)
PARP2: Poly [ADP-ribose] polymerase 2 (PARP2, Homo sapiens, UniProt Q9UGN5)

CCn1c(-c2nc3ccc(C(=O)N4CCCC(N)C4)cc3n2C)cc2ccccc21 (centres unmarked)  IC50 (SCN5A; ion current; inhibitor): 31.6 µM
Oc1ccc(-c2ccc3[nH]c4ncc(/C=C/c5cccc(F)c5)cc4c3c2)cc1  IC50 (ALK; enzyme activity; inhibitor; ELISA): > 10 µM
COC(=O)c1ccc(C(=O)NOCc2ccccc2)cc1  IC50 (SIRT6; enzyme activity; inhibitor; fluorescence): 89.7 µM
CSc1ccc(/C=C2/C(C)=C(CC(=O)O)c3cc(F)ccc32)cc1  IC50 (Dual specificity calcium/calmodulin-dependent 3',5'-cyclic nucleotide phosphodiesterase 1A (PDE1A, Homo sapiens, UniProt P54750); enzyme activity; inhibitor): > 100 µM
COc1cccc(-c2cc(C)[nH]n2)c1  IC50 (ALK; enzyme activity; inhibitor; TR-FRET): 170 µM
CCc1ccc(/C=N/n2c(C)nc3ccc(C)cc3c2=O)s1  IC50 (CTSB; enzyme activity; inhibitor): 118 µM
Cc1cc(-c2cccc(OC(F)(F)F)c2)[nH]n1  IC50 (ALK; enzyme activity; inhibitor; TR-FRET): 95 µM
CN(Cc1ccc(NC(=O)C2=Cc3cc(-c4ccc(OCCCO)cc4)ccc3CCC2)cc1)C1CCOCC1  IC50 (CCR2; calcium signal; antagonist): 0.045 µM
CNC(=O)c1cc2c(Oc3ccc(NC(=O)C4(C(=O)Nc5ccc(F)cc5)CC4)cc3)ccnc2cc1OC  IC50 (TEK; enzyme activity; inhibitor; radiometric): 0.032 µM
O=C1c2ccccc2-c2cccc3cccc1c23  IC50 (PTPRC; enzyme activity; inhibitor; fluorescence): > 150 µM
CCCC#Cc1ccc2c(n1)[nH]c1ccccc12  IC50 (ALK; enzyme activity; inhibitor; ELISA): > 10 µM
Cc1ccc(C(=O)Nc2ccc(Oc3cc4cnn(C)c4cc3-c3cn[nH]c3)c(F)c2)c(=O)n1-c1ccc(F)cc1  IC50 (FLT4; enzyme activity; inhibitor; radiometric): 0.023 µM
O=C(NCCN1CCCC1)c1cc(-c2ccc(CN3CCOCC3)cc2)nc2ccc(F)cc12  IC50 (SCN5A; ion current; inhibitor; patch clamp): 16 µM
COc1cc(NCC(=O)Nn2c(C)nc3ccc(Cl)cc3c2=O)cc(OC)c1OC  IC50 (CTSB; enzyme activity; inhibitor): 70.5 µM
C=C(C)[C@H](CC=C(C)C)Cc1c(O)cc(OC)c(C(=O)/C=C/c2ccc(O)cc2O)c1O  IC50 (FASN; enzyme activity; inhibitor; radiometric): 9.6 µM
Cc1ccc(CONC(=O)c2ccc(C(N)=O)cc2)cc1  IC50 (SIRT6; enzyme activity; inhibitor; fluorescence): 7.71 µM
Cc1cnc(-c2ccc(-c3ccc(NC(=O)Nc4c(F)cc(F)cc4F)cc3F)c3c2C(=O)NC3)[nH]1  IC50 (TEK; enzyme activity; inhibitor): 0.0065 µM
NC(=O)c1ccc(C(=O)NOCc2ccc(Oc3ccccc3)cc2)cc1  IC50 (SIRT6; enzyme activity; inhibitor; fluorescence): 1.91 µM
COc1ccc(-c2ccc3[nH]c4ncc(-c5cccc([N+](=O)[O-])c5)cc4c3c2)cc1  IC50 (ALK; enzyme activity; inhibitor; ELISA): 9.3 µM
COc1ccc2c(Oc3ccc4c(C(=O)Nc5ccccc5N)cccc4c3)ccnc2c1  IC50 (FLT4; enzyme activity; inhibitor): 0.009 µM
CC(C)(C)Nc1nc(N)c(C(=O)c2ccc(Cl)cc2)s1  IC50 (Cyclin-dependent kinase 2 (CDK2, Homo sapiens, UniProt P24941); enzyme activity; inhibitor; mobility shift): 4.9 µM
NC(=O)c1ccc(C(=O)NOCc2ccc(Sc3ccc(F)cc3)c(C(F)(F)F)c2)cc1  IC50 (SIRT6; enzyme activity; inhibitor; fluorescence): 2.35 µM
COc1cc(/C=N/n2c(C)nc3ccc(Br)cc3c2=O)ccc1O  IC50 (CTSB; enzyme activity; inhibitor): 33.5 µM
Cc1cc(Nc2cc(CN3CCOCC3)c3nc(C)c(Cc4ccc(Cl)cc4F)n3n2)n[nH]1  IC50 (FLT4; enzyme activity; inhibitor; TR-FRET): 0.025 µM
C=C(C)[C@H](CCC(C)(C)O)Cc1c(O)cc(OC)c2c1O[C@H](c1ccc(O)cc1O)CC2=O  IC50 (FASN; enzyme activity; inhibitor; radiometric): 98.2 µM
COc1cc2nccc(Oc3ccc(NC(=O)c4cc5c(n(-c6ccccc6)c4=O)CCCC5=O)nc3)c2cc1OC  IC50 (Tyrosine-protein kinase Fyn (FYN, Homo sapiens, UniProt P06241); enzyme activity in cells; inhibitor; ATP luminescence): > 0.1 µM
Cc1cc(-c2cccc(F)c2)n[nH]1  IC50 (ALK; enzyme activity; inhibitor; TR-FRET): 240 µM
CN1CCN(c2ccc(Nc3ncc4cc(C#N)c(=O)n(C5CCCC5)c4n3)cc2)CC1  IC50 (Serine/threonine-protein kinase D3 (PRKD3, Homo sapiens, UniProt O94806); enzyme activity; inhibitor): 0.0709 µM
NC(=S)c1ccc(C(=O)NOCc2ccc(C(F)(F)F)cc2)cc1  IC50 (SIRT6; enzyme activity; inhibitor; fluorescence): 2.03 µM
COC(=O)[C@@]1(c2ccc(F)cc2F)C[C@@H]1Oc1ccc(C#N)cc1-c1cc(C)[nH]n1 (racemic)  IC50 (ALK; enzyme activity; inhibitor; TR-FRET): 0.041 µM
NC(=O)c1ccc(C(=O)NOCc2ccc(C(=O)c3ccccc3)cc2)cc1  IC50 (SIRT6; enzyme activity; inhibitor; fluorescence): 2.8 µM
Nc1nonc1-n1cc(C(=O)N/N=C/c2ccc(O)c(O)c2O)nn1  IC50 (SIRT6; enzyme activity; inhibitor; fluorescence): 26 µM
NC(=O)c1ccc(C(=O)NOCc2cccc(F)c2)cc1  IC50 (SIRT6; enzyme activity; inhibitor; fluorescence): 6.61 µM
N#Cc1ccc(COC[C@H]2O[C@@H](n3c(NCc4ccc(Cl)c(Cl)c4)nc4c(N)ncnc43)[C@H](O)[C@@H]2O)cc1  IC50 (Heat shock cognate 71 kDa protein (HSPA8, Homo sapiens, UniProt P11142); ligand displacement; FP): 0.39 µM
Cn1c[n+]([C@@H]2O[C@H](COP(=O)(O)OP(=O)([O-])OP(=O)(O)OC[C@H]3O[C@@H](n4cnc5c(=O)[nH]c(N)nc54)[C@H](O)[C@@H]3O)[C@@H](O)[C@H]2O)c2nc(N)[nH]c(=O)c21  IC50 (m7GpppX diphosphatase (DCPS, Homo sapiens, UniProt Q96C86); enzyme activity; inhibitor; radiometric): ~0.03 µM
O=C(NO)c1ccc(C(=O)NOCc2ccc(C(F)(F)F)cc2)cc1  IC50 (SIRT6; enzyme activity; inhibitor; fluorescence): 8.34 µM
O=C(O)c1cc(O)c2c(c1)[C@H]([C@H]1c3cc(C(=O)O)cc(O)c3C(=O)c3c(O[C@@H]4O[C@H](CO)[C@@H](O)[C@H](O)[C@H]4O)cccc31)c1cccc(O[C@@H]3O[C@H](CO)[C@@H](O)[C@H](O)[C@H]3O)c1C2=O  IC50 (PTPRC; enzyme activity; inhibitor; fluorescence): 2 µM
CN(Cc1ccc(NC(=O)C2=Cc3cc(-c4ccc(OCCCCCCCF)cc4)ccc3CCC2)cc1)C1CCOCC1  IC50 (CCR2; calcium signal; antagonist): 0.0011 µM
Cc1cc(-c2cccc(S(C)(=O)=O)c2)[nH]n1  IC50 (ALK; enzyme activity; inhibitor; TR-FRET): 120 µM
CN(Cc1ccc(NC(=O)C2=Cc3cc(-c4ccc(OCCCCCO)cc4)ccc3CCC2)cc1)C1CCOCC1  IC50 (CCR2; calcium signal; antagonist): 0.01 µM
CCOc1ccc2c(-c3cc(C)nc(Nc4cc(OC)cc(C(F)(F)F)c4)n3)cnn2n1  IC50 (Dual specificity protein kinase CLK3 (CLK3, Homo sapiens, UniProt P49761); enzyme activity; inhibitor): > 10 µM
CN(Cc1ccc(NC(=O)C2=Cc3cc(-c4ccc(OCCCF)cc4)ccc3CCC2)cc1)C1CCOCC1  IC50 (CCR2; calcium signal; antagonist): 0.13 µM
C=CC(=O)N1CCN(C(=O)c2cc(Cc3n[nH]c(=O)c4ccccc34)ccc2F)CC1  IC50 (PARP2; enzyme activity; inhibitor): 0.0317 µM
CSc1nc(C)c(-c2ccnc(N[C@H]3CC[C@H](NC(=O)C(C)(C)C)CC3)c2)[nH]1  IC50 (Mitogen-activated protein kinase 10 (MAPK10, Homo sapiens, UniProt P53779); enzyme activity; inhibitor; ELISA): 2.54 µM
Cc1cc(-c2cc(C#N)ccc2O[C@@H]2C[C@]2(CN)c2ccc(F)cc2F)n[nH]1 (racemic)  IC50 (ALK; phosphorylation in cells; inhibitor; ELISA): 0.16 µM
O=C(Nc1ccn(Cc2ccc(O)cc2C(F)(F)F)n1)c1c(F)cccc1F  IC50 (Transient receptor potential cation channel subfamily V member 4 (Trpv4, Rattus norvegicus, UniProt Q9ERZ8); ion current): > 10 µM
NC(=O)c1ccc[n+]([C@@H]2O[C@H](COP(=O)([O-])OP(=O)(O)OC[C@H]3O[C@@H](n4cnc5c(N)ncnc54)[C@H](O)[C@@H]3O)[C@@H](O)[C@H]2O)c1  IC50 (PARP2; enzyme activity; inhibitor): 50 µM
CCS(=O)(=O)Nc1ccc(C(=O)NC2CC3CCC2C3)cc1 (centres unmarked)  IC50 (Pantothenate kinase 1 (Homo sapiens, UniProt Q8TE04); enzyme activity; inhibitor; ATP luminescence): 0.27 µM
Cc1cc(-c2ccncc2)n[nH]1  IC50 (ALK; enzyme activity; inhibitor; TR-FRET): 240 µM
Nc1nonc1-n1cc(C(=O)N/N=C/c2ccc(C(F)(F)F)cc2C(F)(F)F)nn1  IC50 (SIRT6; enzyme activity; inhibitor; fluorescence): 2.69 µM
